{"data": "Published values collected from several papers", "ALK": "ALK tyrosine kinase receptor (ALK, Homo sapiens, UniProt Q9UM73)", "note": "Each line is one published result; the experiments were not run side by side."}
{"Structure (SMILES)": "Cn1cncc1[C@](O)(COc1ccc(C#N)cc1-c1ccc(OC(F)(F)F)cc1)c1ccc(C#N)cc1", "target": "ALK tyrosine kinase receptor (ALK, Homo sapiens, UniProt Q9UM73, C1156Y)", "effect on": "cell-free assay", "technique": "competition with immobilised ligand", "concentration": "1 µM", "quantity": "remaining binding", "result": "92%"}
{"Structure (SMILES)": "Cc1nn(C)cc1-c1nc2c(N3CCN(Cc4ccc(Cl)cc4)CC3)c(Cl)cnc2[nH]1", "target": "ALK", "effect on": "binding", "technique": "competition with immobilised ligand", "concentration": "1 µM", "quantity": "remaining binding", "result": "100%"}
{"Structure (SMILES)": "C#Cc1n[nH]c2c(-c3cn([C@@H](C)c4ccccc4)c(=O)[nH]c3=O)cc(F)cc12", "target": "ALK", "effect on": "enzyme activity", "action": "inhibitor", "concentration": "0.1 µM", "quantity": "inhibition", "result": "7.7%"}
{"Structure (SMILES)": "COc1ncccc1-c1cnn2ccc(N3CCN(C(=O)OC(C)C)CC3)nc12", "target": "ALK", "effect on": "binding", "technique": "competition with immobilised ligand", "concentration": "1 µM", "quantity": "remaining binding", "result": "100%"}
{"Structure (SMILES)": "CC(C)(C)c1cc(C=C(C#N)C#N)cc(Br)c1O", "target": "ALK", "effect on": "enzyme activity", "action": "inhibitor", "concentration": "0.5 µM", "quantity": "remaining activity", "result": "97.9%"}
{"Structure (SMILES)": "C#Cc1n[nH]c2c(-c3cn(C(C)c4ccccn4)c(=O)[nH]c3=O)cc(F)cc12 (stereo not drawn)", "target": "ALK", "effect on": "enzyme activity", "action": "inhibitor", "concentration": "1 µM", "quantity": "inhibition", "result": "11.2%"}
{"Structure (SMILES)": "COc1cc(Nc2ncc(F)c(Nc3ccc4c(n3)NC(=O)C(C)(C)O4)n2)cc(OC)c1OC", "target": "ALK", "effect on": "binding", "technique": "competition with immobilised ligand", "concentration": "10 µM", "quantity": "inhibition", "result": "99%"}
{"Structure (SMILES)": "O=c1[nH]c2ccccc2n1C1CCN(Cc2ccc(-c3[nH]c4cc5ncnc5cc4nc3-c3ccccc3)cc2)CC1", "target": "ALK", "effect on": "cell-free assay", "concentration": "0.5 µM", "quantity": "remaining signal", "result": "106%"}
{"Structure (SMILES)": "Nc1ncc(-c2nc(N3CCOCC3)nc(N3CCOCC3)n2)c(C(F)F)n1", "target": "ALK tyrosine kinase receptor (ALK, Homo sapiens, UniProt Q9UM73, L1196M)", "effect on": "cell-free assay", "technique": "competition with immobilised ligand", "concentration": "10 µM", "quantity": "remaining binding", "result": "44%"}
